# Reference: article PMC8897208 (Acta Pharmaceutica Sinica. B, 2021)
# Assays:
# [1] = target: T1, SIRT6 (Homo sapiens, UniProt Q8N6T7); experiment: In vitro nucleosome deacetylation assay; format: biochemical; conditions: 10 mmol/L, H3K9Ac and H3K18Ac, Western blot
# Procedure, shortened: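 Nucleosomes were isolated from HeLa cells and deacetylated in vitro by SIRT6 in the presence of NAD+. H3K9Ac and H3K18Ac were detected by Western blot.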
# [2] = target: T1, SIRT6; experiment: Fluor de Lys; format: biochemical
# Procedure, shortened: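 Recombinant SIRT6 was expressed in E. coli BL21 in LB with 100 μg/mL ampicillin at 37 °C. Expression was induced with 0.5 mmol/L IPTG at OD600 0.8, then grown 18 h at 16 °C and purified by an earlier method.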
# T1 sequence (Q8N6T7 whole entry): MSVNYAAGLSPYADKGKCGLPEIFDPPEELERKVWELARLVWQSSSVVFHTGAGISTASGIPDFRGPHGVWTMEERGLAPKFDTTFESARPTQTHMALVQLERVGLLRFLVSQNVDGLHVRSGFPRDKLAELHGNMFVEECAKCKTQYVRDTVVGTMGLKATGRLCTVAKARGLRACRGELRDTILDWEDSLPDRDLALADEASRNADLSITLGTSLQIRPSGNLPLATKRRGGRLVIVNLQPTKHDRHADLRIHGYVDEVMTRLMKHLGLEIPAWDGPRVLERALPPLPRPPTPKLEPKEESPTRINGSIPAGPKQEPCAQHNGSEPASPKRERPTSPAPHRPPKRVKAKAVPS
Structure (SMILES),inhibition of SIRT6 deacetylation on nucleosomes [1],IC50 [2] [µM],"inhibition ratio at 50 μmol/L ([2]; FDL assay, substrate Ac-RHKK-Ac-AMC, 50 μmol/L compound) [%]"
"NC(=O)c1cccnc1 [nicotinamide, reference compound]",weak inhibition,–,–
Nc1nonc1-n1cc(C(=O)N/N=C/c2ccccc2O)nn1 [JYQ-1],–,26.8,64.18
